≈ marks a conversion by molar mass, not a printed value. Calls of active or inactive are those of the source. The calls are words filed in the database; no cut-off is given here.
Tests used:
Bacteroides fragilis = experiment: Antibacterial activity against Bacteroides fragilis ATCC 23745 after 24 hrs by ten-fold serial dilution method; format: functional; details: ATCC 23745, 24 h
Method in brief: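 Grown in Fluid Thioglycollate Broth and incubated 24 h at 37 °C. Growth was read by eye, and the MIC (µg/mL) is the lowest concentration that prevented visible growth.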

Neisseria gonorrhoeae = experiment: Antibacterial activity against Neisseria gonorrhoeae ATCC 19424 after 48 hrs by ten-fold serial dilution method; format: functional; details: ATCC 19424, 48 h
Method in brief: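 Tested on chocolate agar made from GC agar base with hemoglobin and Supplement C, incubated 48 h at 37 °C. Plates were checked visually, and the MIC (µg/mL) is the lowest concentration with no visible growth.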

Trichomonas vaginalis = experiment: Antibacterial activity against Trichomonas vaginalis ATCC 30001 after 48 hrs by ten-fold serial dilution method; format: functional; details: ATCC 30001, 48 h
Method in brief: (§1)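 Trichomonads were cultured in Diamond medium with 5% serum and incubated 48 h at 37 °C. Cultures were examined microscopically for motile cells, and the MIC (µg/mL) is the lowest concentration giving no motile organisms.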

Clostridium perfringens = experiment: Antibacterial activity against Clostridium perfringens ATCC 13124 after 24 hrs by ten-fold serial dilution method; format: functional; details: ATCC 13124, 24 h
Method in brief: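 Grown in Fluid Thioglycollate Broth and incubated 24 h at 37 °C. Growth was checked by eye after incubation. MIC was taken as the lowest concentration, in μg/mL, that prevented visible growth.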

Pentatrichomonas hominis = experiment: Antibacterial activity against Pentatrichomonas hominis ATCC 30000 after 48 hrs by ten-fold serial dilution method; format: functional; details: ATCC 30000, 48 h; method in brief: as §1
Tritrichomonas foetus = experiment: Antibacterial activity against Tritrichomonas foetus 1002-96-27 after 48 hrs by ten-fold serial dilution method; format: functional; details: 1002-96-27, 48 h; method in brief: as §1
Candida albicans = experiment: Antifungal activity against Candida albicans; format: functional, organism-based

| SMILES | MIC (Bacteroides fragilis) [µg/mL] | MIC (Neisseria gonorrhoeae) [µg/mL] | MIC (Trichomonas vaginalis) [µg/mL] | MIC (Clostridium perfringens) [µg/mL] | MIC (Pentatrichomonas hominis) [µg/mL] | MIC (Tritrichomonas foetus) [µg/mL] | Activity (Candida albicans) |
| --- | --- | --- | --- | --- | --- | --- | --- |
| Br.Cn1ccnc1SCCOc1ccc(C#N)cc1 | > 100 | > 100 | > 100 | > 100 | > 100 | > 100 | – |
| Cn1c([N+](=O)[O-])cnc1[S+]([O-])CCC(=O)O (stereo not drawn) | 10 (≈ 40.4 µM) | > 100 | 10 (≈ 40.4 µM) | 100 (≈ 404 µM) | 10 (≈ 40.4 µM) | 10 (≈ 40.4 µM) | inactive |
| CCOC(=O)c1ccc(OCCCCSc2nccn2C)cc1 [listing 1 of 2 here] | – | – | – | – | – | – | inactive |
| Cn1c([N+](=O)[O-])cnc1SCCOc1ccc(Br)cc1 | 100 (≈ 279 µM) | > 100 | 10 (≈ 27.9 µM) | > 100 | 10 (≈ 27.9 µM) | 10 (≈ 27.9 µM) | inactive |
| Cn1c([N+](=O)[O-])cnc1SCCCCOc1ccc(C(=O)O)cc1 | 10 (≈ 28.5 µM) | 100 (≈ 285 µM) | 1 (≈ 2.85 µM) | 10 (≈ 28.5 µM) | 1 (≈ 2.85 µM) | 1 (≈ 2.85 µM) | inactive |
| Br.Cn1ccnc1SCCCCOc1ccccc1 | > 100 | 100 | > 100 | > 100 | > 100 | > 100 | inactive |
| Cn1c([N+](=O)[O-])cnc1SCCOc1ccc(C(=O)O)cc1 [listing 1 of 2 here] | 10 (≈ 30.9 µM) | 1 (≈ 3.09 µM) | 1 (≈ 3.09 µM) | 10 (≈ 30.9 µM) | 1 (≈ 3.09 µM) | 1 (≈ 3.09 µM) | – |
| Cn1c([N+](=O)[O-])cnc1SCCCCCCCCC(=O)O | 10 (≈ 31.7 µM) | 0.1 (≈ 0.317 µM) | 10 (≈ 31.7 µM) | 10 (≈ 31.7 µM) | 10 (≈ 31.7 µM) | 10 (≈ 31.7 µM) | inactive |
| Cn1c([N+](=O)[O-])cnc1S(=O)(=O)CCCCC(=O)O | 100 (≈ 343 µM) | 100 (≈ 343 µM) | 100 (≈ 343 µM) | > 100 | 100 (≈ 343 µM) | > 100 | inactive |
| CCOC(=O)c1ccc(OCCCCSc2nccn2C)cc1 [listing 2 of 2 here] | > 100 | > 100 | > 100 | > 100 | > 100 | > 100 | – |
| Cn1ccnc1SCCOc1ccc(C#N)cc1 [listing 1 of 2 here] | > 100 | > 100 | > 100 | > 100 | > 100 | > 100 | – |
| Cn1cc([N+](=O)[O-])nc1SCCCCCCC(=O)O | > 100 | > 100 | 100 (≈ 348 µM) | > 100 | 100 (≈ 348 µM) | 100 (≈ 348 µM) | inactive |
| Cn1ccnc1SCCOc1ccc(C#N)cc1 [listing 2 of 2 here] | – | – | – | – | – | – | inactive |
| Cn1c([N+](=O)[O-])cnc1SCCCCCCCCCCCC(=O)O | 100 (≈ 280 µM) | > 100 | 10 (≈ 28 µM) | > 100 | 10 (≈ 28 µM) | 10 (≈ 28 µM) | inactive |
| Cn1c([N+](=O)[O-])cnc1SCCCCCCCCCCC(=O)O | 10 (≈ 29.1 µM) | 0.1 (≈ 0.291 µM) | 10 (≈ 29.1 µM) | 10 (≈ 29.1 µM) | 10 (≈ 29.1 µM) | 10 (≈ 29.1 µM) | inactive |
| Cn1ccnc1SCCCCC(=O)O | > 100 | > 100 | > 100 | > 100 | > 100 | > 100 | inactive |
| Cn1ccnc1SCCOc1ccc(C(=O)O)cc1 | > 100 | > 100 | > 100 | > 100 | > 100 | > 100 | inactive |
| Cn1c([N+](=O)[O-])cnc1SCCCCCCCCCC(=O)O | 10 (≈ 30.4 µM) | 0.1 (≈ 0.304 µM) | 10 (≈ 30.4 µM) | 10 (≈ 30.4 µM) | 1 (≈ 3.04 µM) | 1 (≈ 3.04 µM) | inactive |
| Cn1c([N+](=O)[O-])cnc1SCCOc1ccc([N+](=O)[O-])cc1 | 100 (≈ 308 µM) | > 100 | 10 (≈ 30.8 µM) | 100 (≈ 308 µM) | 1 (≈ 3.08 µM) | 100 (≈ 308 µM) | inactive |
| Cn1c([N+](=O)[O-])cnc1SCCOc1ccc(C#N)cc1 | – | 100 (≈ 329 µM) | 1 (≈ 3.29 µM) | 100 (≈ 329 µM) | 1 (≈ 3.29 µM) | 1 (≈ 3.29 µM) | inactive |
| Br.Cn1ccnc1SCCCCCCCCCCC(=O)O | > 100 | > 100 | > 100 | > 100 | > 100 | > 100 | inactive |

| SMILES | MIC (Bacteroides fragilis) [µg/mL] | MIC (Neisseria gonorrhoeae) [µg/mL] | MIC (Trichomonas vaginalis) [µg/mL] | MIC (Clostridium perfringens) [µg/mL] | MIC (Pentatrichomonas hominis) [µg/mL] | MIC (Tritrichomonas foetus) [µg/mL] | Activity (Candida albicans) |
| --- | --- | --- | --- | --- | --- | --- | --- |
| Cn1c([N+](=O)[O-])cnc1[S+]([O-])CCCCCCCOc1ccccc1[N+](=O)[O-] (stereo not drawn) | 100 (≈ 244 µM) | > 100 | 100 (≈ 244 µM) | > 100 | 100 (≈ 244 µM) | 100 (≈ 244 µM) | inactive |
| Cn1c([N+](=O)[O-])cnc1S(=O)(=O)CCCCCCCOc1ccccc1[N+](=O)[O-] | > 100 | > 100 | > 100 | > 100 | > 100 | > 100 | inactive |
| Cn1c([N+](=O)[O-])cnc1[S+]([O-])CCOc1ccc(C(=O)O)cc1 (stereo not drawn) | 100 (≈ 295 µM) | 100 (≈ 295 µM) | 100 (≈ 295 µM) | 100 (≈ 295 µM) | 100 (≈ 295 µM) | 100 (≈ 295 µM) | inactive |
| Br.Cn1ccnc1SCCOc1ccc(Br)cc1 | 100 | 100 | > 100 | > 100 | > 100 | > 100 | inactive |
| COC(=O)CCCCCCCCCC[S+]([O-])c1ncc([N+](=O)[O-])n1C (stereo not drawn) | > 100 | 100 (≈ 268 µM) | 100 (≈ 268 µM) | > 100 | 100 (≈ 268 µM) | 100 (≈ 268 µM) | inactive |
| Cn1c([N+](=O)[O-])cnc1SCCCCCC(=O)O | 100 (≈ 366 µM) | 0.1 (≈ 0.366 µM) | 1 (≈ 3.66 µM) | 10 (≈ 36.6 µM) | 1 (≈ 3.66 µM) | 1 (≈ 3.66 µM) | inactive |
| CCOC(=O)c1ccc(OCCCCCCSc2ncc([N+](=O)[O-])n2C)c([N+](=O)[O-])c1 | 10 (≈ 22.1 µM) | > 100 | 10 (≈ 22.1 µM) | 100 (≈ 221 µM) | 10 (≈ 22.1 µM) | 100 (≈ 221 µM) | inactive |
| Br.CCOC(=O)c1ccc(OCCCCSc2nccn2C)cc1 | > 100 | > 100 | 100 | > 100 | 100 | 100 | – |
| Cn1c([N+](=O)[O-])cnc1SCCCCCCOc1ccc(C(=O)O)cc1 | 1 (≈ 2.64 µM) | 0.1 (≈ 0.264 µM) | 1 (≈ 2.64 µM) | 10 (≈ 26.4 µM) | 1 (≈ 2.64 µM) | 1 (≈ 2.64 µM) | inactive |
| Cn1c([N+](=O)[O-])cnc1SCCCOc1ccc(C(=O)O)cc1 | 1 (≈ 2.96 µM) | 1 (≈ 2.96 µM) | 1 (≈ 2.96 µM) | 10 (≈ 29.6 µM) | 1 (≈ 2.96 µM) | 10 (≈ 29.6 µM) | inactive |
| Cn1c([N+](=O)[O-])cnc1SCCCCCCCCCCCCCCCC(=O)O | > 100 | > 100 | 100 (≈ 242 µM) | > 100 | 100 (≈ 242 µM) | 100 (≈ 242 µM) | inactive |
| Cn1c([N+](=O)[O-])cnc1SCCCCCCC(=O)O | 1 (≈ 3.48 µM) | 0.1 (≈ 0.348 µM) | 1 (≈ 3.48 µM) | 1 (≈ 3.48 µM) | 1 (≈ 3.48 µM) | 10 (≈ 34.8 µM) | inactive |
| Cn1c([N+](=O)[O-])cnc1[S+]([O-])CCCCC(=O)O (stereo not drawn) | 100 (≈ 363 µM) | 100 (≈ 363 µM) | 100 (≈ 363 µM) | > 100 | 100 (≈ 363 µM) | > 100 | inactive |
| COC(=O)CCCCCCCCCCS(=O)(=O)c1ncc([N+](=O)[O-])n1C | > 100 | > 100 | > 100 | > 100 | > 100 | > 100 | inactive |
| Cn1c([N+](=O)[O-])cnc1SCCOc1ccc(C(=O)O)cc1 [listing 2 of 2 here] | – | – | – | – | – | – | inactive |
| COC(=O)CCCCCCCCCCSc1ncc([N+](=O)[O-])n1C | > 100 | > 100 | > 100 | > 100 | > 100 | > 100 | inactive |
| Cn1c([N+](=O)[O-])cnc1[S+]([O-])CCOc1ccc(C#N)cc1 (stereo not drawn) | 100 (≈ 312 µM) | 100 (≈ 312 µM) | 10 (≈ 31.2 µM) | > 100 | 100 (≈ 312 µM) | 100 (≈ 312 µM) | inactive |
| Cn1c([N+](=O)[O-])cnc1SCCC(=O)O | 10 (≈ 43.2 µM) | 10 (≈ 43.2 µM) | 10 (≈ 43.2 µM) | 10 (≈ 43.2 µM) | 10 (≈ 43.2 µM) | 10 (≈ 43.2 µM) | inactive |
| Cn1c([N+](=O)[O-])cnc1SCCCCC(=O)O | 1 (≈ 3.86 µM) | 1 (≈ 3.86 µM) | 1 (≈ 3.86 µM) | – | 1 (≈ 3.86 µM) | 1 (≈ 3.86 µM) | inactive |
| Cn1c([N+](=O)[O-])cnc1S(=O)(=O)CCC(=O)O | > 100 | 100 (≈ 380 µM) | 100 (≈ 380 µM) | > 100 | 100 (≈ 380 µM) | 100 (≈ 380 µM) | inactive |
| Cn1c([N+](=O)[O-])cnc1SCCOc1ccc(C(=O)[O-])cc1.[Na+] | 1 | 1 | 1 | 10 | 1 | 10 | – |

Source: ChEMBL document CHEMBL3272259, “Nitroimidazoles with antibacterial activity against Neisseria gonorrhoeae” (1977)
